Experimental data as given in ChEMBL document CHEMBL2439952, “Synthesis and anti-Trypanosoma cruzi activity of naphthoquinone-containing triazoles: electrochemical studies on the effects of the quinoidal moiety” (Bioorg Med Chem, 2013).

Legend:
[1] = Cytotoxicity against mouse HMC after 24 hrs by PrestoBlue staining-based assay; details: mouse HMC cells, read-out: LC50
Procedure, shortened: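 Primary heart muscle cells from 18-day-old mouse embryo hearts, dissociated with trypsin and collagenase in PBS pH 7.2. Seeded at 6x10^4 cells/well in RPMI-1640 (pH 7.2), 10% FBS, 2 mM glutamine, 24 h, 37°C. Treated 24 h at 37°C in phenol-red-free supplemented medium. PrestoBlue 5 h, read at 570 and 600 nm. LC50 = concentration damaging 50% of cells versus untreated.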

Trypanosoma cruzi [2] = assay: Antitrypanosomal activity against trypomastigote form of Trypanosoma cruzi Y assessed as parasite growth inhibition after 24 hrs by Neubauer cell counting method; format: functional, organism-based
[3] = Selectivity index, ratio of LC50 for mouse HMC to IC50 for trypomastigote form of Trypanosoma cruzi Y
Procedure, shortened: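 Ratio of 24 h LC50 to 24 h IC50. The LC50 came from PrestoBlue on primary mouse embryo heart muscle cells. The IC50 came from Y strain bloodstream trypomastigotes taken at peak parasitaemia from infected albino mice, isolated by differential centrifugation, and held at 10^7 cells/mL in DME with 10% mouse blood. DMSO was at most 0.5%.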

Trypanosoma cruzi [4] = assay: Potency index, ratio of benznidazole IC50 to compound IC50 for trypomastigote form of Trypanosoma cruzi Y; format: functional

SMILES	IC50 (Trypanosoma cruzi [2]) [µM]	other results
CC1(C)OC2=C(C(=O)C(=O)c3ccccc32)C1n1cc(CNC2=CC(=O)c3ccccc3C2=O)nn1 (stereo not given)	80.8	CC50 at 24 h [1]: < 125 µM; Ratio LC50/IC50 [3]: < 1.5
O=C1C=C(NCc2cn(CN3C(=O)c4ccccc4C3=O)nn2)C(=O)c2ccccc21	> 4000	–
O=C1C=C(NCc2cn(-c3cccc([N+](=O)[O-])c3)nn2)C(=O)c2ccccc21	> 4000	–
CCC(C)(O)c1cn(C2CC(C)(C)OC3=C2C(=O)c2ccccc2C3=O)nn1 (stereo not given)	> 500	–
CC1(C)CC(N=[N+]=[N-])C2=C(O1)C(=O)c1ccccc1C2=O (stereo not given)	318	–
O=C1C(Cl)=C(NCc2cn(CCN3C(=O)c4ccccc4C3=O)nn2)C(=O)c2ccccc21	> 4000	–
O=C1C(Br)=C(NCc2cn(-c3cccc([N+](=O)[O-])c3)nn2)C(=O)c2ccccc21	> 4000	–
CC1(C)OC2=C(C(=O)C(=O)c3ccccc32)C1n1cc(-c2ccccc2)nn1 (stereo not given)	17.3	–
O=C1C=C(NCc2cn(CCCN3C(=O)c4ccccc4C3=O)nn2)C(=O)c2ccccc21	> 4000	–
O=C1C(Br)=C(NCc2cn(CCCN3C(=O)c4ccccc4C3=O)nn2)C(=O)c2ccccc21	> 4000	–
O=C1C=C(NCc2cn(CCN3C(=O)c4ccccc4C3=O)nn2)C(=O)c2ccccc21	> 4000	–
CC1(C)OC2=C(C(=O)c3ccccc3C2=O)C1n1cc(C2CCCCC2)nn1 (stereo not given)	> 1500	–
CC1(C)Oc2c(c3nc4ccccc4nc3c3ccccc23)C1n1cc(-c2ccccc2)nn1 (stereo not given)	> 1500	–
O=C1C(Br)=C(NCc2cn(CN3C(=O)c4ccccc4C3=O)nn2)C(=O)c2ccccc21	> 4000	–
O=C1C(Cl)=C(NCc2cn(CCCN3C(=O)c4ccccc4C3=O)nn2)C(=O)c2ccccc21	> 4000	–
CCC(C)(O)c1cn(C2C3=C(OC2(C)C)C(=O)c2ccccc2C3=O)nn1 (stereo not given)	> 4000	–
CC1(C)OC2=C(C(=O)C(=O)c3ccccc32)C1n1cc(CNC2=C(Cl)C(=O)c3ccccc3C2=O)nn1 (stereo not given)	8.2	CC50 at 24 h [1]: 282 µM; Ratio LC50/IC50 [3]: 34.3; Ratio IC50 (Trypanosoma cruzi [4]): 12
CC1(C)OC2=C(C(=O)C(=O)c3ccccc32)C1n1cc(CNC2=C(Br)C(=O)c3ccccc3C2=O)nn1 (stereo not given)	6.8	CC50 at 24 h [1]: 63.1 µM; Ratio LC50/IC50 [3]: 9.3; Ratio IC50 (Trypanosoma cruzi [4]): 15
O=C1C(Cl)=C(NCc2cn(CN3C(=O)c4ccccc4C3=O)nn2)C(=O)c2ccccc21	> 4000	–
CC1(C)CC(n2cc(C3CCCCC3)nn2)C2=C(O1)C(=O)c1ccccc1C2=O (stereo not given)	> 2000	–
CC1(C)OC2=C(C(=O)c3ccccc3C2=O)C1n1cc(-c2ccccc2)nn1 (stereo not given)	> 4000	–
O=C1C(Br)=C(NCc2cn(CCN3C(=O)c4ccccc4C3=O)nn2)C(=O)c2ccccc21	> 4000	–
CC1(C)Oc2c(c3nccnc3c3ccccc23)C1n1cc(-c2ccccc2)nn1 (stereo not given)	> 4000	–
CC1(C)OC2=C(C(=O)/C(=N\O)c3ccccc32)C1n1cc(-c2ccccc2)nn1 (stereo not given)	> 3200	–
CCCCCc1cn(C2CC(C)(C)OC3=C2C(=O)c2ccccc2C3=O)nn1 (stereo not given)	> 4000	–
O=C1C=C(NCc2cn(CCCCN3C(=O)c4ccccc4C3=O)nn2)C(=O)c2ccccc21	> 4000	–
CCCCCCc1cn(C2C3=C(OC2(C)C)C(=O)c2ccccc2C3=O)nn1 (stereo not given)	> 2000	–
